Assay results as given in ChEMBL document CHEMBL5257104, “Identification of a novel spirocyclic Nek2 inhibitor using high throughput virtual screening” (Bioorg Med Chem Lett, 2023).
Active and inactive are the calls of the source. The rule behind the calls is not given here.

Legend:
[1] = molecular target: T1, Serine/threonine-protein kinase Nek2 (Homo sapiens, UniProt P51955); experiment: Inhibition of human recombinant Nek2 in presence of 50 uM ATP by ADP-Glo kinase assay
T1 sequence (P51955 whole entry): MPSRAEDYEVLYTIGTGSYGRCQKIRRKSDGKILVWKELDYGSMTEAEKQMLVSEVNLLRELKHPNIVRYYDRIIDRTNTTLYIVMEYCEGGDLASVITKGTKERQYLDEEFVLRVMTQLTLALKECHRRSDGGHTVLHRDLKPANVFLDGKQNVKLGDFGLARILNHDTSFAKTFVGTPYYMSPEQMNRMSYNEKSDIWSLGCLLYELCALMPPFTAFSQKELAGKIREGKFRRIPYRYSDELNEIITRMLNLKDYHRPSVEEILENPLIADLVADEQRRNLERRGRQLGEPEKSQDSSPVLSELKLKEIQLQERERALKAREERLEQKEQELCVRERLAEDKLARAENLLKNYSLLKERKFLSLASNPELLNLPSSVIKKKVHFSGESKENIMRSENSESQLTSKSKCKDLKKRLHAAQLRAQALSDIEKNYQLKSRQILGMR
How it was run: (§1)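 Kinase activity was measured at 50 μM ATP using recombinant enzyme. A concentration-response curve was generated for each kinase, and IC50 was obtained by fitting the data.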

[2] = molecular target: Serine/threonine-protein kinase Nek7 (Homo sapiens, UniProt Q8TDX7); experiment: Inhibition of Nek7 (unknown origin); how it was run: as §1
Sequence of Serine/threonine-protein kinase Nek7 (Q8TDX7 whole entry): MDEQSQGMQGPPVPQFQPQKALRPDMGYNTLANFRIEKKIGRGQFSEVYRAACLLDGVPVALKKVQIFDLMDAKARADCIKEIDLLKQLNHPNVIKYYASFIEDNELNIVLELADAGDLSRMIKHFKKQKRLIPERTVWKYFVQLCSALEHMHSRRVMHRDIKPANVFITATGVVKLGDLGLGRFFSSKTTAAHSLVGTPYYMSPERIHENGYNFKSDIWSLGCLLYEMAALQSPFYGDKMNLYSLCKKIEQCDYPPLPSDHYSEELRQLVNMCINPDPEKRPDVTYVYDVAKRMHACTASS

[3] = test system: MDA-MB-231; experiment: Cytotoxicity against human MDA-MB-231 cells assessed as inhibition of cell growth by MTT assay; format: functional, cell-based
How it was run: (§2)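 Cell viability read by MTT assay across a range of concentrations. EC50 taken from the dose-response curve. See Supporting Information, Section III, for details not given here.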

[4] = molecular target: T2, Aurora kinase A (Homo sapiens, UniProt O14965); experiment: Inhibition of Aurora A (unknown origin); how it was run: as §1
T2 sequence (O14965 whole entry): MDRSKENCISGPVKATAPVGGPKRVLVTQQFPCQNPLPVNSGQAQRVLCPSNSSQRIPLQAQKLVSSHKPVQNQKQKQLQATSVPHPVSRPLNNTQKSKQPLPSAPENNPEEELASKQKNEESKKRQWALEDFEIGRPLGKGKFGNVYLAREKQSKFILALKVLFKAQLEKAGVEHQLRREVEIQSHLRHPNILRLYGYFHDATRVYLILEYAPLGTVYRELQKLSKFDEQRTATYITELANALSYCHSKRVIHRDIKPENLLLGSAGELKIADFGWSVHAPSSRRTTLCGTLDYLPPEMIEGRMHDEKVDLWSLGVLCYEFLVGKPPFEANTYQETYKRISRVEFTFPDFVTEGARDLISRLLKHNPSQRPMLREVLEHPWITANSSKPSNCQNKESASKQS

[5] = molecular target: Serine/threonine-protein kinase PLK1 (Homo sapiens, UniProt P53350); experiment: Inhibition of Plk1 (unknown origin); how it was run: as §1
Sequence of Serine/threonine-protein kinase PLK1 (P53350 whole entry): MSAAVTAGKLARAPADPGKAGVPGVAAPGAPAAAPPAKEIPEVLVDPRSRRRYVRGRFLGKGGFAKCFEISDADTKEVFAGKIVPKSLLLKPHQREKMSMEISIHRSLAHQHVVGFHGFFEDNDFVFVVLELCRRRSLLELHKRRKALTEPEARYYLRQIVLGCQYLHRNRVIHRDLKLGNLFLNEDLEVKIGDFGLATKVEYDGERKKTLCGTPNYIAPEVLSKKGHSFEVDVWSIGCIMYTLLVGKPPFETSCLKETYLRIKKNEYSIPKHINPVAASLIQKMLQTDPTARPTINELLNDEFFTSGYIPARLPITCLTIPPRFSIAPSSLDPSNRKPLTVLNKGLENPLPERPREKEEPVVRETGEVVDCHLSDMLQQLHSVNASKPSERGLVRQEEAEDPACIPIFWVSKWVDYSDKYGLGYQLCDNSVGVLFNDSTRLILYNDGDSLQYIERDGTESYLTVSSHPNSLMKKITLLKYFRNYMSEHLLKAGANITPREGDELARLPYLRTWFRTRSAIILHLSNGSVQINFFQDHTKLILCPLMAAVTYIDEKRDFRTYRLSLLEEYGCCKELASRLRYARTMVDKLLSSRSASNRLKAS

[6] = test system: A549; experiment: Cytotoxicity against human A549 cells assessed as inhibition of cell growth by MTT assay; format: functional, cell-based; how it was run: as §2
[7] = molecular target: Cyclin-dependent kinase 1 (Homo sapiens, UniProt P06493); experiment: Inhibition of CDK1 (unknown origin); how it was run: as §1
Sequence of Cyclin-dependent kinase 1 (P06493 whole entry): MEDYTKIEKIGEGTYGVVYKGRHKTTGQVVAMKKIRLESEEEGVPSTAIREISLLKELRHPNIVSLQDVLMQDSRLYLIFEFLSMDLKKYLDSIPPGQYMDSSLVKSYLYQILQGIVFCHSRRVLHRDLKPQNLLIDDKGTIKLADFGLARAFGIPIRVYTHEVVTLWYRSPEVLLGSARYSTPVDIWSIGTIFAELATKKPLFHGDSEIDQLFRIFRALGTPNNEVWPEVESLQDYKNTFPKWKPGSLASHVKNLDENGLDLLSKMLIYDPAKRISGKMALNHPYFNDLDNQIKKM

[8] = test system: A549; experiment: Inhibition of Akt phosphorylation at S473 residue in human A549 cells by Western blotting analysis; format: cell-based; conditions: dose 5-20 µM
How it was run: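 A549 cells were treated for 24 h across several concentrations. Ser-473 phospho-Akt was detected by Western blot with GAPDH as the loading control. DMSO served as vehicle control and a reference Nek2 inhibitor as positive control.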

[9] = test system: A549; experiment: Antimigratory activity against human A549 cells at 50 to 100 uM by wound healing assay; format: functional, cell-based; conditions: dose 50-100 µM
How it was run: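 A549 monolayers were scratched and treated. Migration was judged by imaging wound boundaries at the initial scratch (t = 0) and at 24 hr post-treatment, compared with vehicle control.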

[10] = molecular target: T1, Serine/threonine-protein kinase Nek2; experiment: Inhibition of human recombinant Nek2 in presence of 150 uM ATP by ADP-Glo kinase assay
How it was run: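 Recombinant human Nek2 kinase activity assay run with ATP raised threefold, from the standard 50 μM to 150 μM. Inhibitor tested over a concentration series, and IC50 obtained by fitting the concentration-response curve.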

| Structure (SMILES) | IC50 [1] [µM] | also measured |
| --- | --- | --- |
| O=C1NC2(CCN(S(=O)(=O)c3ccccc3)CC2)N=C1c1ccc(Br)cc1 | 9.3 |  |
| CCOC(=O)c1ccc(S(=O)(=O)N2CCC3(CC2)N=C(c2ccc(Br)cc2)C(=O)N3)cc1 | 14.6 |  |
| CS(=O)(=O)N1CCC2(CC1)NCC(=O)N2 | 32.1 |  |
| Cc1cc(C)c(S(=O)(=O)N2CCC3(CC2)N=C(c2ccc(Br)cc2)C(=O)N3)c(C)c1 | 9.8 |  |
| Cc1ccc(S(=O)(=O)N2CCC3(CC2)N=C(c2ccc(Br)cc2)C(=O)N3)cc1C | 12.3 |  |
| O=C1CNC2(CCNCC2)N1 | 32.5 |  |
| CN1CCC2(CC1)NCC(=O)N2 | 58.1 |  |
| O=C1NC2(CCN(C(=O)c3ccccc3)CC2)N=C1c1ccc(Br)cc1 | 9.2 |  |

The next molecules have a lower IC50 [1] than those just listed; values first:

| IC50 [1] [µM] | Structure (SMILES) | also measured |
| --- | --- | --- |
| 8.7 | CC(C)(C)c1ccc(C2=NC3(CCN(S(C)(=O)=O)CC3)NC2=O)cc1 |  |
| 8.1 | O=C1NC2(CCN(S(=O)(=O)c3ccccc3)CC2)N=C1c1ccccc1 |  |
| 6.8 | O=C1NC2(CCN(S(=O)(=O)Cc3ccccc3)CC2)N=C1c1ccc(Br)cc1 |  |
| 6 | O=C1NC2(CCN(S(=O)(=O)c3ccccc3)CC2)N=C1c1ccc(Cl)cc1 |  |
| 5.6 | O=C1NC2(CCN(S(=O)(=O)c3cccs3)CC2)N=C1c1ccc(Br)cc1 |  |
| 5 | CC(C)(C)c1ccc(S(=O)(=O)N2CCC3(CC2)N=C(c2ccc(Br)cc2)C(=O)N3)cc1 |  |
| 4.9 | Cc1ccc(C2=NC3(CCN(S(C)(=O)=O)CC3)NC2=O)cc1 |  |
| 4.5 | O=C1NC2(CCN(S(=O)(=O)c3ccccc3)CC2)N=C1c1ccc(F)cc1 |  |
| 3.2 | Cc1ccc(C2=NC3(CCN(S(C)(=O)=O)CC3)NC2=O)cc1C |  |
| 2.4 | CS(=O)(=O)N1CCC2(CC1)N=C(c1ccc(Br)cc1)C(=O)N2 | IC50 [2]: 28.8 µM; IC50 [3]: 18.1 µM; IC50 [4]: 21.3 µM; IC50 [5]: 20.4 µM; IC50 [6]: 22.7 µM; IC50 [7]: 29.3 µM; inhibition [8]: Dose-Dependent Effect; Activity [9]: Active; IC50 [10]: 17.1 µM |
